Screening data (PubChem BioAssay)
Hits are enriched below; roughly 2.7% of the tested compounds scored in any of these assays.
ARFGAP1 inhibitor – inhibitors of rat ARFGAP1 GAP activity, primary screen, biochemical, fluorescence polarization, GDP tracer | ADP-ribosylation factor GTPase-activating protein 1 (Rattus norvegicus), Q62848 | Arfgap1-stimulated ARF1 GTP hydrolysis, GDP FP detection | inhibition, % at 16.5 µM | 360,000 compounds, 0.26% hits;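 active = inhibition above a per-plate limit, mean inhibition of low control wells plus 3 SD, cut at about 25% in these data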
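System: truncated rat Arfgap1 GAP domain / Medium: HEPES-based buffer, pH 7.5 / Also added: N-terminally truncated human ARF1-GTP substrate / Incubation: enzyme reaction 120 min at 25 °C after 20 min preincubation / Measured by: FP of antibody-bound GDP Alexa 633 tracer, ex 620/em 688 nm / Replicates: singlicate, each compound tested once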
ASAP1 inh – inhibitors of human ASAP1 ArfGAP activity, primary screen, biochemical, fluorescence polarization; Arf-GAP with SH3 domain, ANK repeat and PH domain-containing protein 1 (Homo sapiens), …; ASAP1-stimulated ARF1 GTP hydrolysis, GDP FP detection; inhibition, % at 16.5 µM; 360,000 compounds, 0.19% hits; AID 624377, 2012; in the data active = inhibition above about 25%
PAFAH1B3 FP inh – PAFAH1B3 enzyme inhibitors, primary screen, biochemical, fluorescence polarization, human. recombinant PAFAH1B3, FP-rhodamine probe. inhibition, % at 3.39 µM. 340,000 compounds, 0.28% hits. AID 492972, 2010;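 active = inhibition above the screen-wide average of all tested compounds plus 3 SD, cut at about 25% in these data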
PAFAH1B2 FP inh – PAFAH1B2 enzyme inhibitors, primary screen, biochemical, fluorescence polarization, human; Platelet-activating factor acetylhydrolase IB subunit alpha2 (Homo sapiens), P68402; recombinant PAFAH1B2, FP-rhodamine activity probe; inhibition, % at 3.39 µM; 340,000 compounds, 1.2% hits;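 active = inhibition above the mean of all tested compounds plus 3 SD, cut at about 24% in these data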
Target sequence (P68402 whole entry, looked up): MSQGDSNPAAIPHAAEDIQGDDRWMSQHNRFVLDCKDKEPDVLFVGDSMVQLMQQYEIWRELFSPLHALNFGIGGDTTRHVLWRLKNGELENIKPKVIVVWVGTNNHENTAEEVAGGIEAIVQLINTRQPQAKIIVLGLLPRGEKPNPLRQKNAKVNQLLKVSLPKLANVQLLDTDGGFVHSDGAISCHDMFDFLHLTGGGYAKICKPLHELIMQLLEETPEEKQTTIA
PAFAH2 FP inh – PAFAH2 enzyme inhibitors, primary screen, biochemical, fluorescence polarization, human; recombinant PAFAH2, FP-rhodamine activity probe; inhibition, % at 3.39 µM; 340,000 compounds, 0.99% hits; AID 492956, 2010;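 active = inhibition above the mean over all tested compounds plus 3 SD, cut at about 30% in these data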;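 also: inhibitors block probe labeling of enzyme so polarization drops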
pPAFAH inh – pPAFAH enzyme inhibitors, primary screen, biochemical, fluorescence polarization, human; Platelet-activating factor acetylhydrolase (Homo sapiens), Q13093; recombinant pPAFAH, FP-rhodamine probe fluorescence polarization; AID 463082, 2010; inhibition, % at 3.39 µM; 330,000 compounds, 1.5% hits;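 active = inhibition above the mean inhibition across the screen plus 3 SD, cut at about 25% in these data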;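 also: inhibitors block binding of the rhodamine activity-based probe so polarization drops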
Target sequence (Q13093 whole entry, looked up): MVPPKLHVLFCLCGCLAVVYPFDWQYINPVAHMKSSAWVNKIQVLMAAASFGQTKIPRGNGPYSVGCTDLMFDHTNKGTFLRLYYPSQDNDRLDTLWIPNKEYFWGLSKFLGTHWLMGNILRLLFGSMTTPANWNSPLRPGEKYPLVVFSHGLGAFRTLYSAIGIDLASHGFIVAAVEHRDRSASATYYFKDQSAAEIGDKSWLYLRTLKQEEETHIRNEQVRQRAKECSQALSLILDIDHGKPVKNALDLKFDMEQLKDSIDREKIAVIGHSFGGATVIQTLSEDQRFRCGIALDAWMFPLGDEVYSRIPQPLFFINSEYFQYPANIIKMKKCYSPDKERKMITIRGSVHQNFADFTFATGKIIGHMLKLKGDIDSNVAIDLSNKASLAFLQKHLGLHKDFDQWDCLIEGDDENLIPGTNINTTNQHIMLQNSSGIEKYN
PAFAH2 confirm – PAFAH2 enzyme inhibitors, confirmation, biochemical, fluorescence polarization, human; inhibition, % at 3.39 µM; AID 493030, 2011; 2,300 compounds, 65% hits; recombinant PAFAH2, FP-rhodamine activity probe; shares compounds with PAFAH2 FP inh;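 active = mean inhibition over three repeats above a set limit taken from the earlier primary screen, cut at about 30% in these data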;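 also: inhibitor blocks binding of rhodamine activity probe so polarization falls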
Large screens that a line does not name were inactive (follow-up assays come after a bar, where shown).

Cn1ccc(C(=O)OCC(=O)Nc2ccccc2Cl)n1	PAFAH2 FP inh 38.5 (no result: pPAFAH inh) | PAFAH2 confirm inactive
NC(=O)COC(=O)c1ccccc1SCC(=O)NC1CCCCCCC1	PAFAH2 FP inh 38.5 | PAFAH2 confirm 37.4
COc1ccc(OC)c(CN2CCN(C(=O)c3ccc(S(=O)(=O)Nc4ccccc4F)cc3)CC2)c1	none
COc1ccc(C(=O)NC(=S)Nc2ccc(N3CCCC3)cc2)cc1	none
Cn1nccc1C(=O)OCC(=O)Nc1cccc(Cl)c1	PAFAH2 FP inh 66.2 | PAFAH2 confirm 52.5
CC(c1ccncn1)N(C)C(=O)c1ccc2oc(Cc3ccccc3)nc2c1 (stereo not drawn)	PAFAH2 FP inh 36 | PAFAH2 confirm inactive
COc1ccc(CCn2nnc3ccccc3c2=O)cc1OC	none (no result: PAFAH1B3 FP inh, PAFAH1B2 FP inh, PAFAH2 FP inh, pPAFAH inh)
C=CCCC1CN(Cc2ccc(OC)cc2)S(=O)(=O)c2c(cccc2N2CCCC2)O1 (stereo not drawn)	none (no result: PAFAH1B3 FP inh, PAFAH1B2 FP inh, PAFAH2 FP inh, pPAFAH inh)
Cc1ccc2c(c1)[C@@H]1[C@H](CO2)[C@H](c2ccccc2)[C@]2(C)C(=O)N[C@H](C)C(=O)N12	none
CCCCOc1ccc(N2C(=O)C(C)CNC2=S)cc1 (stereo not drawn)	none (no result: pPAFAH inh)
O=C(O)CN1C(=O)/C(=C\c2ccccc2OCc2ccc(F)cc2)SC1=S	PAFAH2 FP inh 39 | PAFAH2 confirm 35
O=C(COC(=O)c1ccccc1C(=O)c1ccc(Cl)c([N+](=O)[O-])c1)NC1CCCCCC1	PAFAH2 FP inh 61.9 | PAFAH2 confirm 46.8
Cn1cccc1C(=O)OCC(=O)Nc1cccc(S(=O)(=O)N2CCOCC2)c1	none
Cc1ccc(C(=O)OCC(=O)NCc2cccs2)s1	PAFAH2 FP inh 65.1 (no result: pPAFAH inh) | PAFAH2 confirm 56.7
COC(=O)c1cc(NS(=O)(=O)c2cccs2)cc(NS(=O)(=O)c2cccs2)c1	PAFAH2 FP inh 32 (no result: pPAFAH inh) | PAFAH2 confirm inactive
C/C(CC(=O)Nc1ccc(N(C)C)cc1)=N\NC(=O)Cc1csc(N)n1	PAFAH2 FP inh 49.1 | PAFAH2 confirm inactive
COc1ccc(N2C[C@@]3(O)CC[C@@H](O)[C@@H](OC)[C@@H]3[C@@](C)(O)[C@@H]2CC=C(C)C)cc1	none (no result: PAFAH1B3 FP inh, PAFAH1B2 FP inh, PAFAH2 FP inh, pPAFAH inh)
CN(C(=O)NC1CCCCC1)c1ccccc1	none
O=C(Nc1cccc(Cl)c1)c1cc(N=Nc2ccc([N+](=O)[O-])cc2Cl)ccc1O	PAFAH2 FP inh 32.7 | PAFAH2 confirm inactive
Cc1ccc(S(=O)(=O)N(C)C)cc1NC(=O)COC(=O)C1CC1	PAFAH2 FP inh 43.0 | PAFAH2 confirm 34.0
COc1cc(C(=O)O[C@H]2C/C(C)=C/CC[C@]3(C)O[C@@H]3C(O)C2C(C)C)cc(OC)c1OC (stereo partly drawn)	none
CC(=O)Nc1ccc(NC(=O)C(C)OC(=O)CC23CC4CC(CC(Br)(C4)C2)C3)cc1 (stereo not drawn)	none
O=C(NCc1ccccc1Cl)C1=CC=CN2CCS(=O)(=O)N=C12	none
CCCCCCCCCCC[C@@H](C[C@@H]1OC(=O)[C@H]1CCCCCC)OC(=O)[C@H](CC(C)C)NC=O	PAFAH2 FP inh 79.8, pPAFAH inh 93.0 | PAFAH2 confirm 79.3
COc1cc(F)ccc1-c1cc(C(=O)Nc2cc(OC)c(OC)c(OC)c2)[nH]n1	none (no result: PAFAH1B3 FP inh, PAFAH1B2 FP inh, PAFAH2 FP inh, pPAFAH inh)
COc1ccc2oc(C(=O)OCC(=O)NC(C)(C#N)C3CC3)c(C)c2c1 (stereo not drawn)	PAFAH2 FP inh 47 | PAFAH2 confirm 41
Cc1ccc(-c2nn(-c3ccccc3)cc2C2CC(c3cccs3)=NN2C(=O)CCC(=O)O)cc1 (stereo not drawn)	none
O=C1CCC/C=C/C[C@H](CC(=O)N(CCO)Cc2ccccc2)C(=O)N[C@@H](Cc2ccccc2)CO1	PAFAH2 FP inh 45 | PAFAH2 confirm inactive
N#CC1(NC(=O)COc2ccccc2[N+](=O)[O-])CCCCC1	none
O=C(Oc1ccc(-c2csnn2)cc1)C1CC1	PAFAH2 FP inh 74.8 | PAFAH2 confirm 75.6
O=c1[nH]nc(Br)c(=O)n1C(c1ccccc1)c1ccccc1	none (no result: pPAFAH inh)
COc1cccc(C=Nc2cc(C(C)C)c(O)cc2C)c1O	none (no result: pPAFAH inh)
COc1ccc(Cn2cc(Cn3c4ccccc4c(=O)n3C(C)C)nn2)cc1	none (no result: PAFAH1B3 FP inh, PAFAH1B2 FP inh, PAFAH2 FP inh, pPAFAH inh)
O=C(c1cc(-c2ccc(Cl)cc2)on1)N1CCOCC1	none
Cc1sc2nc(-c3cccs3)oc(=O)c2c1C	PAFAH2 FP inh 63.3 | PAFAH2 confirm 67.4
O=C(O)CN1C(=O)/C(=C\c2cccc(OCc3ccccc3)c2)SC1=S	none
Cc1sc2nc(-c3ccc(Br)cc3)oc(=O)c2c1C	PAFAH2 FP inh 49.1 (no result: ARFGAP1 inhibitor, ASAP1 inh) | PAFAH2 confirm 35.6
COc1cc2nc(CCc3ccccc3)oc(=O)c2cc1OC	PAFAH2 FP inh 36 | PAFAH2 confirm inactive
COc1cccc(/C=C/C(=O)OCC(=O)Nc2cccc(S(=O)(=O)N3CCOCC3)c2)c1OC	PAFAH2 FP inh 59 | PAFAH2 confirm 58
Cc1ccc(C)c2c1cc(C)c1nnc(SCC(=O)Nc3nc4c(s3)CCCC4)n12	none
COc1ccc(C(=O)Oc2c(CN3CCOCC3)cc(Cl)c3cccnc23)cc1	none
COc1ccc(NC(=O)N2CCN(c3nc(-c4cccc(OC)c4)cs3)CC2)cc1	none
O=C(Cn1nc2ccccc2n1)N/N=C/c1cc(Cl)cc([N+](=O)[O-])c1O	PAFAH2 FP inh 30.1 (no result: pPAFAH inh) | PAFAH2 confirm inactive
Cc1ccc2[nH]c(O)c(N=Nc3ccccc3[N+](=O)[O-])c2c1	none (no result: pPAFAH inh)
CC(C)(C)OC(=O)N1CCC(C(=O)Nc2cccc(C(=O)NCc3ccccc3)c2)CC1	none (no result: pPAFAH inh)
CCN(c1ccccc1)S(=O)(=O)c1cc(NC(=O)COC(=O)C2CC2)ccc1Cl	PAFAH2 FP inh 69 | PAFAH2 confirm 59
Oc1[nH]c2ccccc2c1N=Nc1nc2ccccc2s1	PAFAH2 FP inh 52 | PAFAH2 confirm inactive
Cn1nnc(NC(=O)/C=C/c2ccco2)n1	none (no result: PAFAH1B3 FP inh, PAFAH1B2 FP inh, PAFAH2 FP inh)
COc1cc2nc(-c3ccc(Br)o3)oc(=O)c2cc1OC	PAFAH2 FP inh 53 | PAFAH2 confirm 41
CC(=O)Nc1ccc(-c2csc(NC(=O)C3CC(=O)N(c4ccc5c(c4)OCCO5)C3)n2)cc1 (stereo not drawn)	none
Nc1ccc(C(=O)OCC(=O)NC2CC2)cc1[N+](=O)[O-]	PAFAH2 FP inh 59.3 | PAFAH2 confirm 47.8
COc1ccc2nc(-n3c(O)c(C4=c5ccccc5=NC4=O)[nH]c3=S)sc2c1	PAFAH2 FP inh 59.9 | PAFAH2 confirm 39.9
